In ChEMBL document CHEMBL5653631, “A Potent and Selective ULK1 Inhibitor Suppresses Autophagy and Sensitizes Cancer Cells to Nutrient Stress” (iScience, 2018) one finds fold change (FC) and inhibition data, which are given here for three molecules.

As a reminder, the inhibition is the change of the read-out against control, counted positive when it falls.

Assay [1] deals with Protein kinase C gamma type (Homo sapiens) (UniProt P05129). The assay is described as follows: Inhibition of human recombinant PKCg at 15 nM related to control ULK1.
Assay [2] has as its target Serine/threonine-protein kinase 24 (Homo sapiens) (UniProt Q9Y6E0). The assay is described as follows: Inhibition of human recombinant MST3 at 15 nM in presence of ATP by radiometric assay relative to control.
The target of assay [3] is Serine/threonine-protein kinase 32C (Homo sapiens) (UniProt Q86UX6). As to the kind of experiment: Inhibition of human recombinant YANK3 at 15 nM in presence of ATP by radiometric assay relative to control.
Assay [4] has as its target Dual specificity mitogen-activated protein kinase kinase 1 (Homo sapiens) (UniProt Q02750). The assay is described as follows: Inhibition of human recombinant MAP2K1 at 40 nM in presence of ATP by radiometric assay relative to control.
For assay [5], the target named is Platelet-derived growth factor receptor beta (Homo sapiens) (UniProt P09619). As to the kind of experiment: Inhibition of human recombinant PDGFRb at 40 nM in presence of ATP by radiometric assay relative to control.
In assay [6] the target is Interferon-induced, double-stranded RNA-activated protein kinase (Homo sapiens) (UniProt P19525). The assay is described as follows: Inhibition of human recombinant PKR at 40 nM in presence of ATP by radiometric assay relative to control.
Assay [7] deals with RAC-alpha serine/threonine-protein kinase (Homo sapiens) (UniProt P31749). The assay is described as follows: Inhibition of human recombinant AKT1 at 500 nM in presence of ATP by radiometric assay relative to control. Summed up: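 Panel of 327 recombinant human kinases in radiometric activity assays, each screened in duplicate at a single inhibitor concentration; percent activity remaining relative to vehicle control, percent inhibition taken as 100 minus activity remaining.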

Assay [8] deals with T1, Interleukin-1 receptor-associated kinase 4 (Homo sapiens) (UniProt Q9NWZ3).
T1 sequence (whole entry): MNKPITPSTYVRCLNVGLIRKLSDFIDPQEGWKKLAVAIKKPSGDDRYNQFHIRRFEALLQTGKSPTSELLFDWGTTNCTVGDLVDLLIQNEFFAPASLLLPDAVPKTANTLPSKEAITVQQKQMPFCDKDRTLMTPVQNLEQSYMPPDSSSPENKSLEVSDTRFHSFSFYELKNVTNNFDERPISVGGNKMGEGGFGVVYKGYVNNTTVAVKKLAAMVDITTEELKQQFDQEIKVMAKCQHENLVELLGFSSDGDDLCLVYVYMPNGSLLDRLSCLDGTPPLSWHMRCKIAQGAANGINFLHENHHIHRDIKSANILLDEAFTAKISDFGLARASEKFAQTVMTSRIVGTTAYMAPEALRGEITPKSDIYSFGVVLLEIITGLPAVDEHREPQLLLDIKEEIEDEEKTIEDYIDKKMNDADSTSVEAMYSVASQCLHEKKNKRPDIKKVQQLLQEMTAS
As to the kind of experiment: Inhibition of human recombinant IRAK4 at 500 nM related to control ULK1.

The target in assay [9] is Tyrosine-protein kinase FRK (Homo sapiens) (UniProt P42685). The assay is described as follows: Inhibition of human recombinant FRK at 500 nM in presence of ATP by radiometric assay relative to control.
Assay [10] has as its target T2, Ephrin type-A receptor 1 (Homo sapiens) (UniProt P21709).
T2 sequence (whole entry): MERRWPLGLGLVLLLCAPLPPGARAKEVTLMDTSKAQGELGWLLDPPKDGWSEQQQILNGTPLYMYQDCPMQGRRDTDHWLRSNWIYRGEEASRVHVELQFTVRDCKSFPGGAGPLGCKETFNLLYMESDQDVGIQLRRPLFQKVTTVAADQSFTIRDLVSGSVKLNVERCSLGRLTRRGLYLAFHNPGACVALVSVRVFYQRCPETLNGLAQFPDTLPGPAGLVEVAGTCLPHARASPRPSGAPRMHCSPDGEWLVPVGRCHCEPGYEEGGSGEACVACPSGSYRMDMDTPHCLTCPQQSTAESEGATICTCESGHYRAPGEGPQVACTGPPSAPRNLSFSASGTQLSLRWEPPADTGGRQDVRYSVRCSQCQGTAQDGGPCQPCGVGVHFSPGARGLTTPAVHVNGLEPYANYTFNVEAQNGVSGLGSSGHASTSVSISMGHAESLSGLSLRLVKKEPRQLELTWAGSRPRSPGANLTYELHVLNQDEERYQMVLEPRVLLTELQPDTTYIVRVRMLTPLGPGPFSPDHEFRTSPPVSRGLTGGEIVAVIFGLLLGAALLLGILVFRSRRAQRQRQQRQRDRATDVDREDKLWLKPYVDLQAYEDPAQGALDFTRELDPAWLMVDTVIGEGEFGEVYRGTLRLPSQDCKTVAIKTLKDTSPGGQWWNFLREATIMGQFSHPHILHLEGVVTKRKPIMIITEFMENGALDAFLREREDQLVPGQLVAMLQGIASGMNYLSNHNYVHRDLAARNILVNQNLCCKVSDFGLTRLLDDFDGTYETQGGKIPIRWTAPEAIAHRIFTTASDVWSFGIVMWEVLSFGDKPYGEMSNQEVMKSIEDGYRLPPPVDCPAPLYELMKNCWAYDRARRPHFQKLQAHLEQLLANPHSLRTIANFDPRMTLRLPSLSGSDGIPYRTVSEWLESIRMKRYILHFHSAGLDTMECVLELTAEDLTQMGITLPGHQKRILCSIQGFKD
The assay is described as follows: Inhibition of human recombinant EphA1 at 500 nM in presence of ATP by radiometric assay relative to control.

Assay [11] is filed under the species Homo sapiens. As to the kind of experiment: Inhibition of human recombinant KHS1 at 500 nM related to control ULK1.

Sequence of Dual specificity mitogen-activated protein kinase kinase 1 (Homo sapiens) (Q02750 whole entry): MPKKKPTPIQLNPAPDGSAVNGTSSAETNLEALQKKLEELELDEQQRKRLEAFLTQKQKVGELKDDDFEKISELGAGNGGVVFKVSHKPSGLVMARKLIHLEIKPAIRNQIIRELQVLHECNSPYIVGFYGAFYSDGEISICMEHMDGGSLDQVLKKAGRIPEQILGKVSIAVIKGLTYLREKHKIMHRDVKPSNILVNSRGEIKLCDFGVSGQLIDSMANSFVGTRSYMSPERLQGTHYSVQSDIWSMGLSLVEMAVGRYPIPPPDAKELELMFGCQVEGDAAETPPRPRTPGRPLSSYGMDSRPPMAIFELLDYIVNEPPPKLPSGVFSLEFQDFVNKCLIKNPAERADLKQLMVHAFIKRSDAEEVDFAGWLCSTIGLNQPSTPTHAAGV
Sequence of Serine/threonine-protein kinase 24 (Homo sapiens) (Q9Y6E0 whole entry, looked up): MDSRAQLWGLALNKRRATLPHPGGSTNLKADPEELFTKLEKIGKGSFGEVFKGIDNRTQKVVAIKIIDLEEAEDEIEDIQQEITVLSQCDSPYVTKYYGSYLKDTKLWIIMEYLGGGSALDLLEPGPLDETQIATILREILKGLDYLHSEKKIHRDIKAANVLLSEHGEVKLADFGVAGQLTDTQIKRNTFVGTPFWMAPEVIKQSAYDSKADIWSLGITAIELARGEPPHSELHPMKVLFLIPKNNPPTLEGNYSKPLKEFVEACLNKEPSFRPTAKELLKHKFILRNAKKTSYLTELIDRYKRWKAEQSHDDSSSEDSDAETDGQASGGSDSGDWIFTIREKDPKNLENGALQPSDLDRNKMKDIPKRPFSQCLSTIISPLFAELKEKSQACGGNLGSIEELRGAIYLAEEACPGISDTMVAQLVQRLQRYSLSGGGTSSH
Sequence of Serine/threonine-protein kinase 32C (Homo sapiens) (Q86UX6 whole entry): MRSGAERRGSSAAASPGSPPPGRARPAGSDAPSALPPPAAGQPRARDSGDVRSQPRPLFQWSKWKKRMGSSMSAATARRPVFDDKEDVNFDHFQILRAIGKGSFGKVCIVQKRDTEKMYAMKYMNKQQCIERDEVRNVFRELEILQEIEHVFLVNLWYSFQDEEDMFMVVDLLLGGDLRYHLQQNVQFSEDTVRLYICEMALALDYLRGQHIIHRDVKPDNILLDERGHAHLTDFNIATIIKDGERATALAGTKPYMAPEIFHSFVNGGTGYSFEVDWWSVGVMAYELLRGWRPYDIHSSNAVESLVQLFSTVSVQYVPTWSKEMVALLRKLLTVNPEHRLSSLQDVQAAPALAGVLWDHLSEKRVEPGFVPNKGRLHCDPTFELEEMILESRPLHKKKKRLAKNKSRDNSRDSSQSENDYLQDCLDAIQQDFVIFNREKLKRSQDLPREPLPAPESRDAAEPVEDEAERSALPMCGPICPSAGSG
Sequence of Platelet-derived growth factor receptor beta (Homo sapiens) (P09619 whole entry): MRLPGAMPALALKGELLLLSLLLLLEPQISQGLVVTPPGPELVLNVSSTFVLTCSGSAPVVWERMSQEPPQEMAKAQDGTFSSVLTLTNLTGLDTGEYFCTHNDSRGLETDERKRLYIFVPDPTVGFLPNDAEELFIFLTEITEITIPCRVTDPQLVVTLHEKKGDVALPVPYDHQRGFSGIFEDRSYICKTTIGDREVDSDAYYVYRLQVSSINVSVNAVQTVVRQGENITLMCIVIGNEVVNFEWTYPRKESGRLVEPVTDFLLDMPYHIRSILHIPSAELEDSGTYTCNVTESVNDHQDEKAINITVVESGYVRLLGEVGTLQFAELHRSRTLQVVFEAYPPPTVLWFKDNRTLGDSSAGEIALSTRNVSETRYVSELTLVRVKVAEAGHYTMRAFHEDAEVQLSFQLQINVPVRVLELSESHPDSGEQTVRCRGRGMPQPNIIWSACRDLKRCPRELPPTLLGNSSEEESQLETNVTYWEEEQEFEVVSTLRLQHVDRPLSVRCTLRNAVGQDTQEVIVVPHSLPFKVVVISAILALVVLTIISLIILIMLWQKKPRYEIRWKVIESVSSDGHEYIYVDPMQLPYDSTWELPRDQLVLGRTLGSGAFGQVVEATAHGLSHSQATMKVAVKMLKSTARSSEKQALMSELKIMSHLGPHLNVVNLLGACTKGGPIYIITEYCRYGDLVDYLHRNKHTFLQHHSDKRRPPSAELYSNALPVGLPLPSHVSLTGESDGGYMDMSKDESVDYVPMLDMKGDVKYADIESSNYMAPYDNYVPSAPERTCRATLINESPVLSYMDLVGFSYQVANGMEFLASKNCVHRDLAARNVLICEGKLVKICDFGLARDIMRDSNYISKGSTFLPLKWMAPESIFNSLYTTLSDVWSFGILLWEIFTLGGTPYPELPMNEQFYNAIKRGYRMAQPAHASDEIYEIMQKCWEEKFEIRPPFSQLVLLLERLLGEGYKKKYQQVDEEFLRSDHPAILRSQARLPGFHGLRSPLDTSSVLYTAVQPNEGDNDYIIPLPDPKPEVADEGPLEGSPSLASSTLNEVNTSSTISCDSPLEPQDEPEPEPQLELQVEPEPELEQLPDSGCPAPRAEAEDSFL
Sequence of RAC-alpha serine/threonine-protein kinase (Homo sapiens) (P31749 whole entry): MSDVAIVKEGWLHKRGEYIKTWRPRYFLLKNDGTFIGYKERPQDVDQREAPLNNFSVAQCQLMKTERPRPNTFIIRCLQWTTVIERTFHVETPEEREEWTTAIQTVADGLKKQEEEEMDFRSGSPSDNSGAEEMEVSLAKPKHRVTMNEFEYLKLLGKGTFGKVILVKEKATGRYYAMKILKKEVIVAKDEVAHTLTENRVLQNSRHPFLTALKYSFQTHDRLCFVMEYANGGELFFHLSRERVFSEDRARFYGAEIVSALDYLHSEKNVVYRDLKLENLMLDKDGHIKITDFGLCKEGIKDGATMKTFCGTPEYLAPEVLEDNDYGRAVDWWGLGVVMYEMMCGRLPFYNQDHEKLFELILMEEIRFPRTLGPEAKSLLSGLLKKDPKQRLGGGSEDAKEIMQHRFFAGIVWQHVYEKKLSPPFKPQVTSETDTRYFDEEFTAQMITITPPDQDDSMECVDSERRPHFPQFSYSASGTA
Sequence of Interferon-induced, double-stranded RNA-activated protein kinase (Homo sapiens) (P19525 whole entry): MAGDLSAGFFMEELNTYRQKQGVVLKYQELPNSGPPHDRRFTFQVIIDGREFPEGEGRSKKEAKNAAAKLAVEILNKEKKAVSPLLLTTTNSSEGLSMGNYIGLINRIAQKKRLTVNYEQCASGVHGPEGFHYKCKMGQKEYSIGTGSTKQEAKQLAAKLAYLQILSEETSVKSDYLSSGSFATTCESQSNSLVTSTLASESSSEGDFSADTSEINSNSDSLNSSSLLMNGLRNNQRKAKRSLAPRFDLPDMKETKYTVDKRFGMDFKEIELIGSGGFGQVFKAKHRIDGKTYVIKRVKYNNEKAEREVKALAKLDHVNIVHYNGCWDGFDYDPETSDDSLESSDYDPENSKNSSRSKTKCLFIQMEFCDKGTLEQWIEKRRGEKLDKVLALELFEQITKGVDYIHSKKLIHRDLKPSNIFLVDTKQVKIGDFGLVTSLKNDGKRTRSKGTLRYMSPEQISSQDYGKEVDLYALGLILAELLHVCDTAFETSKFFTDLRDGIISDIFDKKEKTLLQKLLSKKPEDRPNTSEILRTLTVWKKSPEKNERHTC
Sequence of Tyrosine-protein kinase FRK (Homo sapiens) (P42685 whole entry): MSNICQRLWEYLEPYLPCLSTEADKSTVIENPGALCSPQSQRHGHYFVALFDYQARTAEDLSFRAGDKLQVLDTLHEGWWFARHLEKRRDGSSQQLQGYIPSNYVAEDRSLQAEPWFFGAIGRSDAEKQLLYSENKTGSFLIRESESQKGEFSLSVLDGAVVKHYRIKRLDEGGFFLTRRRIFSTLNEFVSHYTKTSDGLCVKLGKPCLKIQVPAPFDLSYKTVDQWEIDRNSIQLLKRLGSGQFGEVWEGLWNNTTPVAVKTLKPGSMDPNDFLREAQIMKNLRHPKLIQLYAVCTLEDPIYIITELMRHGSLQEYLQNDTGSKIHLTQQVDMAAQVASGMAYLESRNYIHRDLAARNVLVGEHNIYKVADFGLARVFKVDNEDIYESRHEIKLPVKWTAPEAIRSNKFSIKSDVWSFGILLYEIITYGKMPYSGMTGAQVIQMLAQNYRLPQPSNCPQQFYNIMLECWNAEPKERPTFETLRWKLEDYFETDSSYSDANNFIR

`CC(C)[C@H](NC(=O)c1cc(-c2cnn3cc(-c4ccc(OCCN5CCCCC5)cc4)cnc23)cs1)C(F)(F)F`: in assay [1], the fold change (FC) is 0. The results for the inhibition in assay [2] and in assay [3] were 0% and 3%, respectively.
In the case of `O=C(N[C@@H](C1CC1)C(F)(F)F)c1cc(-c2cnn3cc(-c4ccc(F)cc4)cnc23)cs1`, the inhibition is 0% in assay [4], 5% in assay [5] and 0% in [6].
Consider `CNC(=O)c1ccccc1Oc1nc(Nc2cc(OC)c(OC)c(OC)c2)ncc1Br`, for which the inhibition in [7] is 0%; in assay [9], 9%; in assay [10] it was 13%. The fold change (FC) in [8] was determined as 0.08; in assay [11] it was 0.15.
